A selection: hits, their analogues and other compounds. The true share with any hit is near 2.1%.
SUMO HTRF inh – inhibitors of human SUMOylation (UBC9); P63279; HTRF SUMOylation assay, SAE1/SAE2 + UBC9, in vitro; inhibition, % at 35 µM; 290,000 compounds, 0.36% hits; in the data active = inhibition above about 50%, passing the limit was not always enough
Target sequence (P63279 whole entry, looked up): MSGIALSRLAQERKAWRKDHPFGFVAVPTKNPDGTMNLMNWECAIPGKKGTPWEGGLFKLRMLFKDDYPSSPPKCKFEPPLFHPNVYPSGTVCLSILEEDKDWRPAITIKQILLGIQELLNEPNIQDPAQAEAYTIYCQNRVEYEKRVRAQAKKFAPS
NS3 helicase inh – HCV NS3 helicase inhibition. NS3 helicase DNA unwinding, Cy5 molecular beacon fluorescence. inhibition, % at 10.9 µM. 290,000 compounds, 0.56% hits. AID 1800;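 active = inhibition above the mean of all tested compounds plus 3 SD, set per campaign, cut at about 35% in these data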;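 note: 0% = DMSO wells and 100% = thioflavine S control wells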
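Control set: DMSO versus 110 µM thioflavine S; Material: NS3 helicase fragment of HCV; Measured by: Cy5 fluorescence at 0 and 60 min, beacon hairpin quenching; Read-out basis: percent inhibition from t60/t0 fluorescence ratio; Times: reaction time 60 min, 25 °C; Repeats: single replicate; Compound dosing: single dose, 10.9 µM nominal final, DMSO 0.8% final.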
FID counter – fluorescent intercalator displacement, NS3 helicase counter-screen | inhibition, % at 7.9 µM | 290,000 compounds, 0.17% hits | DNA fluorescent intercalator displacement, fluorescence | AID 1845; in the data active = inhibition above about 37%;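 note: 0% = vehicle and 100% = reference compound; higher means more ethidium bromide displaced from hairpin DNA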
VIM-2 inh – blocks Pseudomonas aeruginosa VIM-2 metallo-beta-lactamase. purified VIM-2, nitrocefin hydrolysis, epi-absorbance fluorescence. inhibition, % at 5.6 µM. 290,000 compounds, 0.89% hits;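 active = inhibition above the mean of all tested compounds plus 3 SD, cutoff set per screening run, cut at about 7.5% in these data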;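 note: red hydrolysis product quenches plate fluorescence so inhibitors raise well fluorescence; 0% = enzyme with DMSO and 100% = DMSO without enzyme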
IMP-1 inh – inhibitors of Pseudomonas aeruginosa IMP-1 metallo-beta-lactamase; purified IMP-1, nitrocefin hydrolysis, epi-absorbance fluorescence; inhibition, % at 5.6 µM; 290,000 compounds, 0.45% hits; AID 1556;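 active = inhibition above the mean plus 3 SD of all compounds in the same screening run, cut at about 4.5% in these data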;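 note: 0% = IMP-1 with DMSO and 100% = DMSO wells lacking enzyme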
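System: Purified IMP-1 | Read-out basis: Percent enzyme inhibition | Controls: IMP-1 with DMSO as 0%, enzyme-free DMSO as 100% | Replicates: One well per compound | Doses: 5.6 µM nominal single concentration | Detection: Epi-absorbance fluorescence, 480 nm excitation, 530 nm emission | Incubation: 25 °C, 15 min preincubation, 25 min reaction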
* = called active by the depositor.

For COC(=O)C1=C(C)NC=C([N+](=O)[O-])C1c1ccc(OC)cc1 (stereo not given) the results were SUMO HTRF inh 12, NS3 helicase inh -2, FID counter 2, VIM-2 inh -3 and IMP-1 inh -2.
`S=c1[nH]nc(-c2ccco2)n1/N=C/C(Cl)=C/c1ccccc1` gave SUMO HTRF inh 23, NS3 helicase inh 25, FID counter -17, VIM-2 inh 8.1* and IMP-1 inh -3.
Screening CN(CC(=O)NCCc1ccccc1)Cc1ccco1 returned SUMO HTRF inh 3, NS3 helicase inh 4, FID counter -10, VIM-2 inh -3 and IMP-1 inh -4.
CC1(C)Cc2c(C#N)c(N)sc(=S)c2CS1 was read as SUMO HTRF inh 7, NS3 helicase inh 18, FID counter 4, VIM-2 inh 1 and IMP-1 inh 6.4*.
CCCCNC(=O)c1ccc(NS(=O)(=O)c2ccc3[nH]c(=O)[nH]c3c2)cc1 was read as SUMO HTRF inh 10, NS3 helicase inh -8, FID counter -2, VIM-2 inh -3 and IMP-1 inh -4.
For Cc1ccc(NCC(=O)c2ccc(C)cc2)cc1 the results were SUMO HTRF inh 18, NS3 helicase inh -8, FID counter 0, VIM-2 inh 6 and IMP-1 inh 36*.
For CCC(C)NC(=O)CN(c1ccc(Cl)c(Cl)c1)S(C)(=O)=O (stereo not given) the results were SUMO HTRF inh 10, NS3 helicase inh 5, FID counter 0, VIM-2 inh -3 and IMP-1 inh -2.
Cc1nc2ccc(NC(=O)NCc3ccco3)cc2s1 was read as SUMO HTRF inh 67*, NS3 helicase inh 4, FID counter 1, VIM-2 inh -1 and IMP-1 inh -1.
COc1ccccc1C1c2[nH]c3ccccc3c2C[C@H]2C(=O)N(C3CCN(Cc4ccccc4)CC3)CC(=O)N12 (stereo not given in full) was read as SUMO HTRF inh -23, NS3 helicase inh -96, FID counter 2, VIM-2 inh -2 and IMP-1 inh -1.
`CCOc1ccc(N2C(=O)c3ccc(C(=O)OCC(=O)N(CC)C4CCS(=O)(=O)C4)cc3C2=O)cc1` (stereo not given) gave SUMO HTRF inh 54*, NS3 helicase inh 2, FID counter -1, VIM-2 inh -2 and IMP-1 inh -4.
Screening CCOc1ccc(NC(=O)CN2CCC(n3cnc4cc(F)ccc43)CC2)cc1 returned SUMO HTRF inh -17, NS3 helicase inh -15, FID counter -8, VIM-2 inh 0 and IMP-1 inh -1.
For C/C(=N\NC(=O)c1cc(-c2ccco2)nc2ccccc12)c1cccnc1 the results were SUMO HTRF inh 60*, NS3 helicase inh 1, FID counter -9, VIM-2 inh -2 and IMP-1 inh -2.
For CCCS(=O)(=O)N1CCCC(C(=O)NCC2CCCO2)C1 (stereo not given) the results were SUMO HTRF inh 2, NS3 helicase inh 22, FID counter -7, VIM-2 inh -4 and IMP-1 inh 4.9*.
`Cc1cc(C)c(Nc2cc(S(=O)(=O)O)c(N)c3c2C(=O)c2ccccc2C3=O)c(C)c1` gave SUMO HTRF inh 45, NS3 helicase inh 24, FID counter 44*, VIM-2 inh 1 and IMP-1 inh -4.
Screening Cc1ccc2nc3c(cc(C(=O)NCCc4ccccc4)c(=N)n3CCCN3CCOCC3)c(=O)n2c1 returned SUMO HTRF inh 23, NS3 helicase inh -19, FID counter 31, VIM-2 inh 9.6* and IMP-1 inh -3.
`COc1ccc(/C=C2/SC(=S)N(CCC(=O)N3CCN(C)CC3)C2=O)cc1` gave SUMO HTRF inh -11, NS3 helicase inh -68, FID counter 15, VIM-2 inh 4 and IMP-1 inh -1.
CCc1ccc(/C=C/C(=O)c2cc(Br)ccc(=O)c2O)cc1 was read as SUMO HTRF inh 15, NS3 helicase inh 16, FID counter -21, VIM-2 inh -1 and IMP-1 inh 3.
`Nc1nc(NCCCN2CCOCC2)nc(Nc2ccc(F)cc2)c1[N+](=O)[O-]` gave SUMO HTRF inh 0, NS3 helicase inh -92, FID counter 34, VIM-2 inh 8.1* and IMP-1 inh 0.
Screening Cc1ccc2nc3c(nc2c1C)C(O)=C3O returned SUMO HTRF inh 13, NS3 helicase inh -7, FID counter -2, VIM-2 inh -1 and IMP-1 inh -3.
O=C(NC1CCSc2ccccc21)c1cccc([N+](=O)[O-])c1 (stereo not given) was read as SUMO HTRF inh -2, NS3 helicase inh 6, FID counter 0, VIM-2 inh -1 and IMP-1 inh -4.
For CCOC(=O)c1cc(-c2ccc(OC)cc2OC)nn1-c1ccc(C(=O)O)cc1 the results were SUMO HTRF inh 8, NS3 helicase inh 13, FID counter -37, VIM-2 inh -4 and IMP-1 inh -2.
Cc1cccc(N(CC(N)=O)C2SC(=O)N(c3ccccc3)C2=O)c1 (stereo not given) was read as SUMO HTRF inh 0, NS3 helicase inh 1, FID counter 4, VIM-2 inh -2 and IMP-1 inh 6.6*.
C#CCOCCOCCOCCNc1nc(N2CCN(C(=O)[C@H](Cc3ccc(O)cc3)n3cc([C@@H](N)C(C)CC)nn3)CC2)nc(N2CCN(C(=O)[C@H](Cc3cc4ccccc4[nH]3)n3cc([C@@H](N)CC(C)C)nn3)CC2)n1 (stereo not given in full) was read as SUMO HTRF inh -13, NS3 helicase inh -23, FID counter 60*, VIM-2 inh 1 and IMP-1 inh 4.
`CN(C)CCCNc1c2c(nc3ccccc13)CCC2` gave SUMO HTRF inh -15, NS3 helicase inh -9, FID counter 53*, VIM-2 inh 2 and IMP-1 inh -3.
Cc1cccc2cc(CN(Cc3cccnc3)C(=O)c3ccncc3)c(=O)[nH]c12 was read as SUMO HTRF inh 13, NS3 helicase inh 3, FID counter -15, VIM-2 inh -1 and IMP-1 inh -3.
For O=[N+]([O-])c1ccccc1/C=C/C=N/n1c(-c2ccco2)n[nH]c1=S the results were SUMO HTRF inh -1, NS3 helicase inh 5, FID counter -13, VIM-2 inh 9.8* and IMP-1 inh -2.
O=C(c1cc2c(=O)n3ccccc3nc2s1)N1CCN(Cc2ccccc2)CC1 was read as SUMO HTRF inh 25, NS3 helicase inh -3, FID counter -27, VIM-2 inh 8.2* and IMP-1 inh -2.
For CCCCc1nnc(NC(=O)COC)s1 the results were SUMO HTRF inh 3, NS3 helicase inh -2, FID counter -4, VIM-2 inh -2 and IMP-1 inh -1.
Screening Cc1cc(SCC(=O)NCC2CCCO2)nc2ccccc12 (stereo not given) returned SUMO HTRF inh 1, NS3 helicase inh 3, FID counter -16, VIM-2 inh 0 and IMP-1 inh 1.
`O=C(c1cnc2n(c1=O)CCS2)N1CCN(c2ccccc2Cl)CC1` gave SUMO HTRF inh 7, NS3 helicase inh -12, FID counter -8, VIM-2 inh -2 and IMP-1 inh -2.

Screens from PubChem.
